Consider 10 molecules from ChEMBL document CHEMBL1123529, “Analogues of substance P. Peptides containing D-amino acid residues in various positions of substance P and displaying agonist or receptor selective antagonist effects” (1986).

For assay [1], the target named is Substance-P receptor (Cavia porcellus) (UniProt P30547). Briefly: In vitro percent agonist activity in guinea pig ileum. It is filed as functional, tissue-based. The gist of the method: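 Distal ileum from Dunkin-Hartley guinea pigs (300-350 g, either sex) in a 5-mL organ bath of Krebs solution at 37 °C, gassed with 95% O2/5% CO2. Dose-response curves were run on a 3-min cycle with 1-min agonist contact and washout. Agonist activity is expressed as a percentage of substance P.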
Chain of Substance-P receptor (Cavia porcellus) (P30547 whole entry): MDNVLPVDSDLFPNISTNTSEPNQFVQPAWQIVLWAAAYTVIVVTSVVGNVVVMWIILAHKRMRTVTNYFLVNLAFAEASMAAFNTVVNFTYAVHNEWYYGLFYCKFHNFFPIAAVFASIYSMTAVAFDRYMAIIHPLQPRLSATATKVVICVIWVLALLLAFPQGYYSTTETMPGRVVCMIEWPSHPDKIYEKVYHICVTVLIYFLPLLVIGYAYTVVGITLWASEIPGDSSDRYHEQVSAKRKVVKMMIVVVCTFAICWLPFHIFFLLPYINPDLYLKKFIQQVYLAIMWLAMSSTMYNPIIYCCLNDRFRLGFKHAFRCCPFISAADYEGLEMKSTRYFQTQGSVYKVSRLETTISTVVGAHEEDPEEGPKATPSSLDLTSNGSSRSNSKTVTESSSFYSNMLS

The target in assay [2] is Metabotropic glutamate receptor 3 (Rattus norvegicus) (UniProt P31422). Nature of the assay: Antagonistic activity against Glutamate receptor in rat spinal cord at concentration of 50 uM. The class given is functional, tissue-based. The procedure, abridged:
(§1)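 Neonatal hemisectioned spinal cord from Wistar rats (Alderley Park strain, 2-7 days old), anaesthetised with intraperitoneal urethane (25% w/v, […]) and then decapitated. Cord superfused with oxygenated medium at 1 mL/min. Agonist (SP, SP(6-11), glutamate or carbachol) applied as 2-mL doses in the superfusate. Antagonist superfused for at least 15 min before agonists were retested. Read-out: % change in ventral root–cord DC potential response amplitude.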

Assay [3] concerns the target Substance-P receptor (Cavia porcellus) (UniProt P30547). Briefly: Evaluated in vitro for percent agonist activity in guinea pig ileum (substance P receptor). The class given is functional, tissue-based.
Assay [4] shares this target. Nature of the assay: Antagonistic activity against Substance P(6-11) receptor in guinea pig ileum at concentration of 50 uM. The class given is functional, tissue-based. The gist of the method: (§2)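 Distal ileum from Dunkin-Hartley guinea pigs (300-350 g, both sexes) in a Krebs organ bath at 37 °C, gassed with 95% O2/5% CO2. Agonist (SP or SP(6-11)) dose-response curves run on a 3-min cycle with 1-min contact, with and without antagonist. Dose ratio = agonist EC50 with antagonist / EC50 alone. At least two preparations per compound; ratios below 2 taken as insignificant.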

Assay [5] has the same target. Nature of the assay: Antagonistic activity against Substance P receptor in guinea pig ileum at concentration of 50 uM. The class given is functional, tissue-based. The procedure, abridged:
as §2

For assay [6], the target named is Substance-P receptor (Rattus norvegicus) (UniProt P14600). Briefly: Antagonistic activity against Substance P receptor in rat spinal cord at concentration of 50 uM.
Chain of Substance-P receptor (Rattus norvegicus) (P14600 whole entry, looked up): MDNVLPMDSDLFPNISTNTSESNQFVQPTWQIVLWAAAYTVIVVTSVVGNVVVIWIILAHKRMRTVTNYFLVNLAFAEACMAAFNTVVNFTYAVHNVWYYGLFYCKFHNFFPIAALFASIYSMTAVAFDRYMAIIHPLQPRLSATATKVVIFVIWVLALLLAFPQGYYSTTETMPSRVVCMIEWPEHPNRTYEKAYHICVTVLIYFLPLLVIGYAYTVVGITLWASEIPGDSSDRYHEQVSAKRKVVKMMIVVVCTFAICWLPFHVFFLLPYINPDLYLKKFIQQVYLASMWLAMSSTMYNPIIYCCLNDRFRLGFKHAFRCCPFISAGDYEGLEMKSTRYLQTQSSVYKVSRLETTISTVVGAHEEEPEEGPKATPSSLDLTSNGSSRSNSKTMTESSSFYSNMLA
Assay [7] has the same target. Briefly: Antagonistic activity against Substance P(6-11) receptor in rat spinal cord at concentration of 5 uM.
Assay [8] shares this target. Nature of the assay: Antagonistic activity against Substance P(6-11) receptor in rat spinal cord at concentration of 50 uM.
Assay [9] deals with Metabotropic glutamate receptor 3 (Rattus norvegicus) (UniProt P31422). Briefly: Antagonistic activity against Glutamate receptor in rat spinal cord at concentration of 10 uM. The class given is functional, tissue-based. The gist of the method: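 Cord superfused with oxygenated medium at 1 mL/min. Agonist (SP, SP(6-11), glutamate or carbachol) applied as 2-mL doses in the superfusate. Antagonist superfused for at least 15 min before agonists were retested. Read-out: % change in ventral root–cord DC potential response amplitude.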
Chain of Metabotropic glutamate receptor 3 (Rattus norvegicus) (P31422 23-879 limits assumed): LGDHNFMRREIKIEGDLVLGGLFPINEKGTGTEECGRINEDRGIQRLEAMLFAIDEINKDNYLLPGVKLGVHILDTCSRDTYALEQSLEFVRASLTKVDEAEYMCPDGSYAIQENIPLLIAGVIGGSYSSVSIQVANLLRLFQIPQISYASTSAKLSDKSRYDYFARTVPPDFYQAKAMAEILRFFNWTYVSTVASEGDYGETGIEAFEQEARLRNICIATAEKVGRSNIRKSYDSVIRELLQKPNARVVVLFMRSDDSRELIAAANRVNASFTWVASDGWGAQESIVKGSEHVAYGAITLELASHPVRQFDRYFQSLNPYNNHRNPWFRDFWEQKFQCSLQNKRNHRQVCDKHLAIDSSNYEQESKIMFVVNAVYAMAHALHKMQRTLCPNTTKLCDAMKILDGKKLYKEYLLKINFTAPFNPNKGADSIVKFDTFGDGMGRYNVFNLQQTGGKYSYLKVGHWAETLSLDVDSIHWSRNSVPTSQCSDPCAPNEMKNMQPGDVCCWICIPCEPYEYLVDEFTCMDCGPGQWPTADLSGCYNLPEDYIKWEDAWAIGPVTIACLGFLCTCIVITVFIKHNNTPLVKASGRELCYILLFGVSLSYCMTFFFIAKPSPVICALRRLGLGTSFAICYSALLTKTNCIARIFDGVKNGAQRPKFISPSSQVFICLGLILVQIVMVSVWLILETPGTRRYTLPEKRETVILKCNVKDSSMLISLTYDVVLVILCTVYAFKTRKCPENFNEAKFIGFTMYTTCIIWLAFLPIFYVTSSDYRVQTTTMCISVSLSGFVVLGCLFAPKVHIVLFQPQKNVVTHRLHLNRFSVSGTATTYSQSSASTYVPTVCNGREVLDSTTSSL

For assay [10] the target is unchanged. Briefly: Antagonistic activity against Glutamate receptor in rat spinal cord at concentration of 25 uM. The class given is functional, tissue-based. The gist of the method:
as §1

Assay [11] concerns the target Substance-P receptor (Cavia porcellus) (UniProt P30547). Briefly: Antagonistic activity against Substance P(6-11) receptor in guinea pig ileum at concentration of 10 uM. It is filed as functional, tissue-based. The procedure, abridged:
as §2

For assay [12], the target named is Substance-P receptor (Rattus norvegicus) (UniProt P14600). Nature of the assay: Antagonistic activity against Substance P(6-11) receptor in rat spinal cord at concentration of 10 uM.
The target is the same in assay [13]. Briefly: Antagonistic activity against Substance P(6-11) receptor in rat spinal cord at concentration of 25 uM.
Assay [14] has the same target. Briefly: Antagonistic activity against Substance P receptor in rat spinal cord at concentration of 25 uM.
In assay [15] the target is Substance-P receptor (Cavia porcellus) (UniProt P30547). Nature of the assay: Antagonistic activity against Substance P(6-11) receptor in guinea pig ileum at concentration of 47 uM. It is filed as functional, tissue-based. The procedure, abridged:
as §2

The target is the same in assay [16]. Briefly: Antagonistic activity against Substance P(6-11) receptor in guinea pig ileum at concentration of 6.4 uM. It is filed as functional, tissue-based. The gist of the method:
as §2

Assay [17] shares this target. Briefly: Antagonistic activity against Substance P receptor in guinea pig ileum at concentration of 47 uM. It is filed as functional, tissue-based. The procedure, abridged: as §2
The target is the same in assay [18]. Nature of the assay: Antagonistic activity against Substance P receptor in guinea pig ileum at concentration of 6.4 uM. The class given is functional, tissue-based. The procedure, abridged:
as §2

Assay [19] deals with Metabotropic glutamate receptor 3 (Rattus norvegicus) (UniProt P31422). Briefly: Antagonistic activity against Glutamate receptor in spinal rat cord at concentration of 25 uM. It is filed as functional. The procedure, abridged: as §1
Assay [20] shares this target. Briefly: Antagonistic activity against Glutamate receptor in spinal rat cord at concentration of 5 uM. It is filed as functional. The gist of the method: as §1
For assay [21], the target named is Substance-P receptor (Cavia porcellus) (UniProt P30547). Briefly: Antagonistic activity against Substance P(6-11) receptor in guinea pig ileum at concentration of 5 uM. It is filed as functional, tissue-based. The gist of the method: as §2
In assay [22] the target is Substance-P receptor (Rattus norvegicus) (UniProt P14600). Briefly: Antagonistic activity against Substance P receptor in rat spinal cord at concentration of 5 uM.
Assay [23] has as its target Substance-P receptor (Cavia porcellus) (UniProt P30547). Briefly: Antagonistic activity against Substance P receptor in guinea pig ileum at concentration of 5 uM. It is filed as functional, tissue-based. The gist of the method:
as §2

Values joined by “and” are separate entries in the source; they are usually repeats but may differ in a detail not shown here. Equal values may be shown once. Where a SMILES comes first, the peptide text is derived from it. [ ]: non-standard residue; d: D form. The star is where a group is joined. Cbz = O=C(OCc1ccccc1)* Where only a bound is given, the exact number is not on record here.

For `COC(=O)[C@@H](CCSC)NC(=O)[C@H](CC(C)C)NC(=O)[C@@H](Cc1c[nH]c2ccccc12)NC(=O)[C@H](Cc1c[nH]c2ccccc12)NC(=O)[C@@H](Cc1c[nH]c2ccccc12)NC(=O)[C@H](CCC(N)=O)NC(=O)[C@H](CCC(N)=O)NC(=O)[C@@H]1CCCN1C(=O)[C@H](CCCCNC(=O)OCc1ccccc1)NC(=O)[C@@H]1CCCN1C(=O)[C@H](CCCN=C(N)N)NC(=O)OCc1ccccc1`, the SP in [1] is 0%.
As to `COC(=O)[C@H](CCSC)NC(=O)[C@@H]1CCCN1C(=O)[C@H]1CCCN1C(=O)[C@H](Cc1ccccc1)NC(=O)[C@H](Cc1ccccc1)NC(=O)[C@H](CCC(N)=O)NC(=O)[C@H](CCC(N)=O)NC(=O)[C@@H]1CCCN1C(=O)[C@@H](CCCCNC(=O)OCc1ccccc1)NC(=O)[C@H]1CCCN1C(=O)[C@@H](CCCN=C(N)N)NC(=O)OCc1ccccc1`, the Change in amplitude response in [2] was 2%; in assay [6] it was 29% and 39%; in [7], -67%; in assay [8], -100%. This molecule also returned an SP in assay [3] of 0%. Further, the Activity is under 2 dose ratio in assay [4] and 3 dose ratio in [5].
With `COC(=O)[C@H](CCSC)NC(=O)[C@@H](NC(=O)[C@H](NC(=O)[C@H](Cc1ccccc1)NC(=O)[C@H](Cc1ccccc1)NC(=O)[C@H](CCC(N)=O)NC(=O)[C@H](CCC(N)=O)NC(=O)[C@@H]1CCCN1C(=O)[C@H](CCCCNC(=O)OCc1ccccc1)NC(=O)[C@@H]1CCCN1C(=O)[C@H](CCCN=C(N)N)NC(=O)OCc1ccccc1)C(C)C)C(C)C`, the figures for the Change in amplitude response in assay [2], in [6] and in assay [8] were -36%, -30% and -22%, respectively. Further, the SP in assay [3] came out at 0%. For the same molecule, the Activity in assay [4] and in [5] was under 2 dose ratio in each case.
With `COC(=O)[C@@H](CCSC)NC(=O)[C@H](CC(C)C)NC(=O)CNC(=O)[C@@H](Cc1c[nH]c2ccccc12)NC(=O)[C@@H](Cc1c[nH]c2ccccc12)NC(=O)[C@H](CCC(N)=O)NC(=O)[C@H](CCC(N)=O)NC(=O)[C@@H]1CCCN1C(=O)[C@H](CCCCNC(=O)OCc1ccccc1)NC(=O)[C@@H]1CCCN1C(=O)[C@H](CCCN=C(N)N)NC(=O)OCc1ccccc1` (Cbz-RPK(Cbz)PQQ[dW][dW]GL[dM]-OMe), the Change in amplitude response was -3% in assay [9]; -13% in assay [10]; 11% in assay [2]; 8.3% in assay [6]; -33% in assay [12]; -77% in assay [13]. For the same molecule, in assay [8], the Change in amplitude response is -75%. Also, the SP in assay [3] stood at 0%. This molecule gave an Activity in assay [11] of 90 dose ratio.
For the molecule `CSCC[C@@H](NC(=O)[C@H](CC(C)C)NC(=O)[C@@H](Cc1c[nH]c2ccccc12)NC(=O)[C@H](Cc1c[nH]c2ccccc12)NC(=O)[C@@H](Cc1c[nH]c2ccccc12)NC(=O)[C@H](CCC(N)=O)NC(=O)[C@H](CCC(N)=O)NC(=O)[C@@H]1CCCN1C(=O)[C@H](CCCCNC(=O)OCc1ccccc1)NC(=O)[C@@H]1CCCN1C(=O)[C@H](CCCN=C(N)N)NC(=O)OCc1ccccc1)C(=O)O`, the values for the Change in amplitude response in assay [10], in assay [14] and in assay [13] were -40%, -12% and -49%, respectively. Further, the SP in [3] was under 2%.
Consider `COC(=O)[C@@H](CCSC)NC(=O)[C@H](CC(C)C)NC(=O)CNC(=O)[C@H](Cc1ccccc1)NC(=O)[C@H](Cc1ccccc1)NC(=O)[C@@H](NC(=O)[C@H](NC(=O)[C@@H]1CCCN1C(=O)[C@H](CCCCNC(=O)OCc1ccccc1)NC(=O)[C@@H]1CCCN1C(=O)[C@H](CCCN=C(N)N)NC(=O)OCc1ccccc1)C(C)C)C(C)C`, for which the Change in amplitude response was -5% in [9]; -17% in assay [2]; -13% in [6]; 31% in [12]; -21% in assay [8]. Besides, in assay [3], the SP came to 0.001%.
Take `CSCC[C@@H](NC(=O)[C@H](CC(C)C)NC(=O)[C@@H](Cc1c[nH]c2ccccc12)NC(=O)[C@H](Cc1c[nH]c2ccccc12)NC(=O)[C@@H](Cc1c[nH]c2ccccc12)NC(=O)[C@H](CCC(N)=O)NC(=O)[C@H](CCC(N)=O)NC(=O)[C@@H]1CCCN1C(=O)[C@H](CCCCN)NC(=O)[C@@H]1CCCN1C(=O)[C@@H](N)CCCN=C(N)N)C(=O)O`: the Change in amplitude response in assay [10] is 7%; in assay [14], 30%; in assay [13], -55%. Also, the SP in assay [3] came to 0%. For the same molecule, the Activity in assay [15] was determined as 16.1 dose ratio; in assay [16], 2 dose ratio; in [17] it was 10.3 dose ratio; in assay [18], 3.1 dose ratio.
As to `COC(=O)[C@@H](CCSC)NC(=O)[C@H](CC(C)C)NC(=O)[C@@H](Cc1c[nH]c2ccccc12)NC(=O)[C@H](Cc1c[nH]c2ccccc12)NC(=O)[C@@H](Cc1c[nH]c2ccccc12)NC(=O)[C@H](CCC(N)=O)NC(=O)[C@H](CCC(N)=O)NC(=O)[C@@H]1CCCN1C(=O)[C@H](CCCCN)NC(=O)[C@@H]1CCCN1C(=O)[C@@H](N)CCCN=C(N)N`, the Change in amplitude response is 27% in assay [2]; 29% in assay [19]; -3% in [20]; 32% in assay [22]; 21% in assay [14]; -19% in assay [6]. Further, the Change in amplitude response is -42% in assay [7], -87% in [13] and -87% in assay [8]. Further, the Activity in assay [21] is 8.1 dose ratio.
Turning to `COC(=O)[C@H](CCSC)NC(=O)[C@@H]1CCCN1C(=O)[C@H]1CCCN1C(=O)[C@H](Cc1ccccc1)NC(=O)[C@H](Cc1ccccc1)NC(=O)[C@H](CCC(N)=O)NC(=O)[C@H](CCC(N)=O)NC(=O)[C@@H]1CCCN1C(=O)[C@H](CCCCNC(=O)OCc1ccccc1)NC(=O)[C@@H]1CCCN1C(=O)[C@H](CCCN=C(N)N)NC(=O)OCc1ccccc1`, the Change in amplitude response is -37% in [2]; 12% in assay [22]; -9% in assay [6]; -46% in assay [7]; -86% in [8]. The molecule also gave an SP in assay [3] of 0%. Further, the Activity in assay [21] and in assay [23] was under 2 dose ratio in each case.
As for `COC(=O)[C@@H](CCSC)NC(=O)[C@H](CC(C)C)NC(=O)[C@@H](Cc1c[nH]c2ccccc12)NC(=O)[C@H](Cc1c[nH]c2ccccc12)NC(=O)[C@@H](Cc1c[nH]c2ccccc12)NC(=O)[C@H](CCC(N)=O)NC(=O)[C@H](CCC(N)=O)NC(=O)[C@@H]1CCCN1C(=O)[C@H](CCCCNC(=O)OCc1ccccc1)NC(=O)[C@@H]1CCCN1C(=O)[C@@H](N)CCCN=C(N)N`, the Change in amplitude response in assay [2] is -18%; in [22] it was 11%; in assay [6], -29%; in assay [7], -13%; in assay [12], -62%. Also, the Activity in [21] and in assay [23] was under 2 dose ratio each time.
